Only some compounds are listed: those with a hit (about 4.8% of all), similar ones and a draw of the others.
SKKanGAS inh = SKKanGAS growth inhibition; AID 1662; S. pyogenes SKKanGAS, kanamycin growth, BacTiter-Glo, 6 h; inhibition, % at 7.5 µM; 300,000 tested, 1.3% active;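 active = mean replicate score, as percent of positive control median, at least 50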;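 also: strain carries kanamycin resistance gene driven by streptokinase promoter and grows in 40 µg/ml kanamycin; loss of luminescence reflects streptokinase promoter inhibition or plain growth inhibition; 0% = median of DMSO wells and 100% = positive control at its reference dose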
UPR CHOP act = apoptotic UPR (CHOP) activation; CHO-CHOP luciferase reporter, luminescence; percent of tunicamycin response over DMSO baseline; activation, % at 10 µM; 330,000 tested, 0.34% active;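 active = at 10 µM dose, activation of 40% or more, normalized to positive control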;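 also: 100% = tunicamycin at 10 µg/mL and 0% = DMSO alone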
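Test system: CHO-CHOP cells, stable luciferase reporter of PERK-eIF2a-CHOP signalling | Quantity: 500 CHO-CHOP cells per well | Buffer or medium: F12 plus 10% serum | Compound dosing: 10 µM single point, 0.5% DMSO | Schedule: 6 h compound treatment, 37 °C | Signal: Luciferase luminescence | Control set: Tunicamycin high control, DMSO low control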
Mdm2-MdmX inh = inhibitors of human Mdm2/MdmX interaction | inhibition, % at 8 µM | 330,000 tested, 3% active | SaOS-2 split-luciferase Mdm2/MdmX complementation, luminescence | O15151+Q00987;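 active = inhibition of at least 50% at 8 µM in the primary screen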
Target sequence (O15151 whole entry, looked up): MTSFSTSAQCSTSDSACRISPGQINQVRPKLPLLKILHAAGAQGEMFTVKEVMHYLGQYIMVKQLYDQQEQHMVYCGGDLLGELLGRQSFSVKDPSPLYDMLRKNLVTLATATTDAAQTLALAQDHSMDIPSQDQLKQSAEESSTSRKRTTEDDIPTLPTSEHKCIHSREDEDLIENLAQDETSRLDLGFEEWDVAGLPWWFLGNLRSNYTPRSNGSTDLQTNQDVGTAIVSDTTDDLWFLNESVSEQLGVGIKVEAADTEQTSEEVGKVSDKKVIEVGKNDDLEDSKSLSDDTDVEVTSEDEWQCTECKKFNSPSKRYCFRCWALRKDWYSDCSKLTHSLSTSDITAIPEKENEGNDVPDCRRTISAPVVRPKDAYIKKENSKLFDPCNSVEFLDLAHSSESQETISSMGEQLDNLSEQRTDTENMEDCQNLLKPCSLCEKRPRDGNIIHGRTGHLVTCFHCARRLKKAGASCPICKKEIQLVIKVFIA
Target sequence (Q00987 whole entry, looked up): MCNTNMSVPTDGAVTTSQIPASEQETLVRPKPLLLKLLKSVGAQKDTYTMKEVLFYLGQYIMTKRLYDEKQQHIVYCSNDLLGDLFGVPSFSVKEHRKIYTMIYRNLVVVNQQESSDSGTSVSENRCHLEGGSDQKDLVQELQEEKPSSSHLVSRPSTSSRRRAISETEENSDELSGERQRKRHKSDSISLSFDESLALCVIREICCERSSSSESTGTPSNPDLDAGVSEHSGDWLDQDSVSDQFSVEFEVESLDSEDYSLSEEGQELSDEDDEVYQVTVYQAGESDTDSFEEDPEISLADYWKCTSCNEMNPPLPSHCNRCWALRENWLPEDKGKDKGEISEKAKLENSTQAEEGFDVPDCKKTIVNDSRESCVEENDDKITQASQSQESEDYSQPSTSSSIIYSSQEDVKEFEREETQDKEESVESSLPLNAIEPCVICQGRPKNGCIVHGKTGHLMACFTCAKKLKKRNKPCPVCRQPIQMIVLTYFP
XBP1 UPR activ = adaptive UPR (XBP1) activation; CHO-XBP1 luciferase reporter, IRE1-XBP1 UPR activation, luminescence; percent of tunicamycin response, DMSO as zero; activation, % at 20 µM; 330,000 tested, 0.33% active; AID 463104;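 active = versus positive control, 20 µM dose yields 30% or more activation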;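 also: 100% = tunicamycin at 10 µg/mL and 0% = DMSO only wells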
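Material: CHO-XBP1 cells stably carrying IRE1-XBP1-driven luciferase reporter / Amount: 1000 cells per well / Compound: 20 µM, 1% DMSO / Times: 6 h treatment, 37 °C / Detection: luciferase luminescence / Measure: % activation of reporter signal versus tunicamycin and DMSO controls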
Beta apoptosis = beta cell apoptosis inhibition; INS-1E cytokine-induced death, ATP luminescence, 48 h; percent of positive-control rescue, neutral wells zero; protection from apoptosis, % (test concentration not listed); 300,000 tested, 0.8% active; AID 435005;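 active = Every replicate reaches about 75%, or at least half do and their mean reaches it too, limit read from the data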;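 also: 0% = cytokine-treated negative control wells and 100% = positive control rescue; higher means more ATP so stronger rescue from cytokine killing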
CSC inhib = cancer stem cell inhibition | cancer stem cell-like cells viability, luminescence | inhibition, % at 7.5 µM | 300,000 tested, 1.1% active; in the data active = inhibition above about 75%; tested in HMLE shEcad cells
The depositor's hits bear a star; x = not tested or not shown.

SMILES	SKKanGAS inh	UPR CHOP act	Mdm2-MdmX inh	XBP1 UPR activ	Beta apoptosis	CSC inhib
C[C@@H]1CCCCCCCCC(=O)OCCN(C(=O)OC(C)(C)C)[C@H](C)CCCCCCCCC(=O)OCCN(C(=O)OC(C)(C)C)[C@H](C)CCCCCCCCC(=O)OCCN(C(=O)OC(C)(C)C)[C@H](C)CCCCCCCCC(=O)OCCN1C(=O)OC(C)(C)C	x	0.8	-29.6	2.5	0.8	x
Cc1ccc(-c2nc(CS(=O)CC(=O)NCc3ccc4c(c3)OCO4)c(C)o2)cc1 (stereo not given)	-0.3	-0.1	35.5	3.5	8.6	75.7*
N=C1/C(=C\c2ccc(OC(=O)c3ccccc3Cl)cc2)C(=O)N=C2SC(N3CCOCC3)=NN12	53.5*	4.2	3.6	-2.1	-6.4	-3.4
Nc1c(Cl)cc(C2=NCCn3nc4cc(C(F)(F)F)ccc4c32)cc1Cl	27.2	1.8	-7.0	11.4	5.4	25.7
CCOC(=O)c1cnc(-n2nc(C)cc2C)nc1NNc1nc(C)cc(C)n1	80.4*	0.9	3.7	-1.2	2.9	7.1
NS(=O)(=O)c1ccc(N2N=C(c3ccccc3)CC2c2ccc(F)cc2)cc1 (stereo not given)	63.9*	-2.4	17.7	-0.4	6.9	9.9
O=C(NC(=S)N(CCc1ccccc1)CCc1ccccc1)c1ccco1	81.8*	4.1	42.8	3.0	15.1	26.5
Oc1ccc(/C=C/c2ccc3cccc(O)c3n2)cc1Br	89.2*	2.5	-1.1	5.6	13.1	92.7*
Cc1ccc(C)c(N2CCN(C(=O)c3ccc4c(c3)c(C)c(C)n4C)CC2)c1	24.1	-0.2	32.1	-2.3	-4.6	82.1*
CCOC(=O)c1cnc(-n2nc(C)cc2C)nc1Nc1ccc(O)cc1	11.6	-5.8	14.9	-4.3	118.6*	-15.1
Cc1ccccc1-c1nc2cc(Cl)ccc2o1	-3.1	1.8	-8.5	4.9	1.3	-10.7
COc1ccc(-c2c[n+]3c4n2CCCCC4=C(c2ccc(Br)cc2)C3)cc1	14.9	x	x	x	104.1*	39.1
Cc1ccc(NS(=O)(=O)c2ccc(NC(=O)C(C)Sc3ccc(Cl)cc3)cc2)c(C)c1 (stereo not given)	27.5	-2.7	23.9	-2.1	0.5	76.8*
CN(C)S(=O)(=O)c1cc(NC(=O)COC(=O)CC2Sc3ccccc3NC2=O)ccc1Cl (stereo not given)	x	1.3	4.7	2.2	-4.7	8.6
C[C@H](CO)N1C[C@H](C)[C@@H](CN(C)C(=O)NC2CCCCC2)Oc2ccc(NC(=O)CCC(F)(F)F)cc2C1=O	x	-1.9	7.5	0.2	-3.6	x
C/C(=N\Nc1nc2ccccc2s1)c1ccc(Br)s1	91.6*	0.6	10.0	2.9	90.4*	83.6*
O=[N+]([O-])c1ccc(N/N=C/c2cccnc2)cc1	1.6	4.6	-41.6	-1.2	7.5	21.0
C/C(=N\NC(=O)c1ccccc1NC(=O)c1ccc(Cl)cc1)c1ccncc1	75.7*	-9.2	-117.0	-6.1	102.5*	136.4*
O=C(Nc1nnc(-c2ccc3c(c2)CCCC3)o1)c1ccccc1Cl	90.1*	-3.3	23.6	2.0	x	35.0
O=c1cc(NS(=O)(=O)c2ccccc2)nc(SCc2ccc(Cl)cc2)[nH]1	x	x	x	x	5.3	88.0*
O=C(CC1C[C@H](C(=O)N2CCCCC2)[C@@]2(CCc3ccccc3)c3[nH]c4ccccc4c3CCN2C1=O)NCc1cccc(C(F)(F)F)c1 (stereo not given in full)	x	18.8	38.1	4.0	27.7	x
CCOc1ccccc1C(=O)OCC(=O)NCCNC(=O)COC(=O)c1ccccc1OCC	-2.7	-1.7	-4.6	-2.0	-13.7	-8.8
C=C(CC[C@@H](O)C(C)(C)O)[C@H]1CC[C@]2(C)[C@@H]1CCC1[C@@]3(C)CCC(=O)C(C)(C)C3CC[C@]12C (stereo not given in full)	x	-0.1	48.3	-2.9	9.7	109.3*
Cc1[nH]n2c(=O)cc(C(C)(C)C)nc2c1-c1ccccc1	89.4*	3.8	32.1	1.9	52.2	0.5
CC(C)n1nnnc1SCC(=O)N(C)C1CCS(=O)(=O)C1 (stereo not given)	x	0.8	20.1	0.0	-3.1	4.1
SMILES	SKKanGAS inh	UPR CHOP act	Mdm2-MdmX inh	XBP1 UPR activ	Beta apoptosis	CSC inhib
O=C(N/N=C/c1cccs1)c1[nH]ncc1Br	2.5	3.6	-8.8	-2.4	7.1	13.9
CC(C)(C)Sc1ccc2nc3c(n2c1)CCCC3	7.7	3.3	7.1	2.5	100.7*	25.2
CC1C=CCC2C(=O)N(c3cccc(C(=O)Nc4ccc(Br)cc4)c3)C(=O)C12 (stereo not given)	15.3	4.7	9.4	-3.7	3.9	10.7
COc1ccc2nc(N3C(=O)CC(Cc4cc(C)cc(C)c4)C3=O)sc2c1 (stereo not given)	18.2	-2.1	28.0	-1.3	-5.2	1.4
CCOC(=O)N1CCN(c2ccc(S(=O)(=O)N(Cc3ccccc3)Cc3ccccc3)cn2)CC1	8.5	3.6	12.0	-2.7	104.4*	-4.9
Cc1ccc(CN2CCSc3ccc(C(=O)NCCCN4CCOCC4)cc32)cc1	0.8	-0.8	29.8	-2.0	9.7	23.5
O=[N+]([O-])c1ccc(/C=[N+](\[O-])CCO)o1	83.8*	3.5	-10.6	0.2	x	2.9
CC(C)C[C@H]1CN=C(N(C)C)N1CCc1cccc(F)c1	x	2.2	23.1	-0.9	-8.1	-13.9
O=C(N/N=C/c1c[nH]c2ccccc12)c1sc2ccccc2c1Cl	-3.7	4.5	-37.4	1.4	-5.1	46.7
CCCCCn1c(CN2CCN(c3cc(Cl)ccc3C)CC2)nc2c1c(=O)[nH]c(=O)n2C	86.2*	3.9	48.9	20.6	10.5	111.8*
C#CCOCCOCCOCCNc1nc(N2CCN(C(=O)Cn3cc(CCCN=C(N)N)nn3)CC2)nc(N2CCN(C(=O)[C@H]([C@@H](C)CC)n3cc(CCCCN)nn3)CC2)n1	x	0.8	-8.6	0.0	0.4	-6.3
O=C(NC(=S)N1CCN(c2ccc(Cl)cc2[N+](=O)[O-])CC1)c1cccs1	71.5*	x	x	x	7.0	19.7
COc1cccc(CNCC(O)(c2ccc(Cl)cc2)c2ccc(Cl)cc2)c1	83.6*	-3.1	9.8	0.5	-5.8	-9.0
C=CCn1c(O)c2ccc(C(=O)N=NC(=O)c3ccc(F)cc3)cc2c1O	3.2	-1.6	6.1	0.3	-2.7	-2.6
C#CCOCCOCCOCCNc1nc(N2CCN(C(=O)CCCCCCCCCCNC(=O)[C@H]([C@@H](C)CC)n3cc(CCCCN=C(N)N)nn3)CC2)nc(N2CCN(C(=O)CCCCCCCCCCNC(=O)[C@H](CO)n3cc(CCCCCN)nn3)CC2)n1	x	1.5	4.1	3.2	108.0*	18.4
CCOc1cccc2sc(N(CCCN(C)C)C(=O)c3ccc(S(=O)(=O)N(C)c4ccccc4)cc3)nc12	-2.9	4.7	42.3	2.1	-12.7	x
CCOC(=O)c1cnc(-n2nc(C)cc2C)nc1Nc1ccc(C)cc1	95.1*	x	x	x	x	x
S=c1[nH]nc(-c2cc(-c3ccccc3)n[nH]2)n1/N=C/c1c(Cl)cccc1Cl	61.0*	3.7	3.6	3.2	-1.3	41.2
COc1cc(NC(=O)Cc2nn(C)c(=O)c3ccccc23)cc(OC)c1	1.2	0.0	17.6	-4.0	x	-4.6
Cc1cc(Br)c(Cl)cc1NC(=O)CN1C(=O)C2C3CC(c4ccccc4)C(C3)C2C1=O (stereo not given)	7.0	2.2	16.6	0.3	1.5	79.7*
COc1ccc2oc(C(=O)OCC(=O)N(C)C3CCCCC3)c(C)c2c1	1.1	2.4	14.2	2.4	-1.4	-5.5
